# A selection: hits, their analogues and other compounds. The true share with any hit is near 4.6%.
# TAAR1 ag = human TAAR1 agonism | activation, % at 3 µM | 360,000 compounds, 0.99% hits | CHO RD-HGA16 TAAR1, Fluo-8 calcium fluorescence; vehicle wells 0%, saturating PEA agonist 100%;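 active = activation above the mean activation of all test compounds in the run plus 3 SD, cut at about 38% in these data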
# Target sequence (Q96RJ0 whole entry, looked up): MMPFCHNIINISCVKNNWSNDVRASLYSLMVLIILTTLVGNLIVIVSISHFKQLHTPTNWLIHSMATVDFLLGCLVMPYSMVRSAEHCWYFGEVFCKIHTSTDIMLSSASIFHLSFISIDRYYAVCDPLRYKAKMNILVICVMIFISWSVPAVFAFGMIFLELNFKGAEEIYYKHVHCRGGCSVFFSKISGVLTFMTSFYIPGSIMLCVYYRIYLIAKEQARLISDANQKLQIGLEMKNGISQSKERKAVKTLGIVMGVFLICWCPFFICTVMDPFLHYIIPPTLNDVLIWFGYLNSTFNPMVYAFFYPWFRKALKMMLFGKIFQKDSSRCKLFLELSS
#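 System: CHO RD-HGA16 cells carrying human TAAR1 plus Gα16; Incubation: 17-24 h seeding, 75 min 37 °C dye, 30 min RT; Measured by: Fluo-8 fluorescence, 5 s baseline then 140 s kinetic read; Control set: DMSO and PEA EC100; Replication: single well for each compound.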
# TAAR1 antag = human TAAR1 antagonism; Q96RJ0; CHO RD-HGA16 TAAR1, Fluo-8 calcium fluorescence, antagonist; inhibition, % at 3 µM; 360,000 compounds, 1.5% hits; AID 624466;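 active = inhibition above a per-plate cutoff, the mean inhibition of test compounds on that plate plus 3 SD, cut at about 49% in these data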;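 note: 0% = DMSO plus EC80 beta-PEA response and 100% = DMSO alone without agonist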
#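 Material: RD-HGA16 CHO cells with stable hTAAR1 and Gα16; Dosing: single nominal final test compound concentration of 3 µM; Schedule: seeding 17-24 h prior, 75-min 37 °C, 30-min RT dye loading; Detection: kinetic Fluo-8 calcium fluorescence measurement; Measure: % inhibition from peak post-agonist over basal fluorescence ratio; Benchmarks: vehicle and agonist controls.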
# OX1R antag-1 = blocks the human orexin 1 receptor; O43613; OX1R-expressing cells, FRET antagonist read-out; inhibition, % at 6.6 µM; 330,000 compounds, 1.8% hits; AID 485270; in the data active = inhibition mostly above about 38%, no sharp cut-off; inactive = mostly below about 40%;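 note: 0% = agonist challenge alone and 100% = reference antagonist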
# CHO parental Ca = counter-screen for OX1R antagonists: effect in parental CHO cells. parental CHO-K1, ATP-induced calcium, Fluo-8 fluorescence. inhibition, % at 5.6 µM. 330,000 compounds, 0.63% hits. AID 463079;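 active = inhibition above that plate's mean sample inhibition plus 3 SD, cut at about 26% in these data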;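 note: 0% = ATP-challenged DMSO wells and 100% = DMSO wells without ATP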
#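 Assay system – parental CHO cells · Reagent – ATP stimulus · Detection – intracellular calcium via Fluo-8 no-wash fluorescent dye · Evaluation – percent inhibition of ATP-evoked calcium rise, normalized to controls · Controls – ATP wells versus no-ATP DMSO wells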
# GPR7 antag = antagonists of human GPR7 (neuropeptides B/W receptor 1); GPR7-expressing cells, fluorescence antagonist assay; inhibition, % at 4.4 µM; 290,000 compounds, 1.1% hits; in the data active = inhibition above about 16%, passing the limit was not always enough;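 note: cells stimulated with the agonist NPW; 0% = agonist with vehicle and 100% = vehicle without agonist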
# OX1R antag-2 = blocks the human orexin 1 receptor; CHO/OX1R cells, Fluo-8 calcium fluorescence, orexin A; O43613; 330,000 compounds, 0.43% hits; inhibition, % at 5 µM;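 active = inhibition above its plate's threshold, mean inhibition of all tested compounds on the plate plus 3 SD, cut at about 37% in these data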;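 note: 0% = orexin A challenge wells and 100% = SB-334867-A antagonist wells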
# Active calls of the source: *; . = no result shown.
SMILES,TAAR1 ag,TAAR1 antag,OX1R antag-1,CHO parental Ca,GPR7 antag,OX1R antag-2
COn1c(=O)c(-c2ccccc2)[n+]([O-])c2ccccc21,0,-8,42*,-1,2,-12
O=C(CN1C(=O)NC(c2ccccc2)(c2ccccc2)C1=O)NCc1ccc(F)cc1,9,-5,41*,-21,.,21
Cc1c(NC(=O)C(C)c2ccc(CC(C)C)cc2)c(=O)n(-c2ccccc2)n1C (stereo unspecified),3,-3,13,-2,-6,-5
O=C(COc1ccccc1F)Nc1ccccc1C(=O)NC1CC1,7,52*,9,-7,.,-6
O=C(COC(=O)c1cccc(N2C(=O)c3ccccc3C2=O)c1)Nc1ccccc1,4,23,21,-21,-4,-14
COc1ccc(NC(=O)CSCC(=O)Nc2nnc(CC(C)C)s2)cc1,0,-3,17,-23,.,-28
Cc1c(NC(=O)c2ccccc2F)c(=O)n(-c2ccccc2)n1C,2,17,11,2,-12,-2
O=C(NC1CCCC1)C(c1cccs1)N(CC1CCCO1)C(=O)Cc1cccs1 (stereo unspecified),3,12,22,-20,18*,-8
COc1ccc(-n2nc([N+](=O)[O-])c(=NCCc3ccc(C)cc3)n2O)cc1,1,-16,34,-22,-10,-41
COc1cc(OC)cc(C(=O)Nc2nc(CC(=O)NCc3ccccc3OC)cs2)c1,6,56*,13,-22,.,-30
FC(F)(F)c1ccccc1-c1nc(-c2ccncc2)no1,8,8,-1,-18,-18,-16
O=C(Nc1cc([N+](=O)[O-])ccc1Cl)C(Sc1ccccc1)c1ccccc1 (stereo unspecified),0,22,16,-11,-3,-18
O=C(NCc1ccccc1)C(c1ccccc1)N(Cc1cccs1)C(=O)c1cnccn1 (stereo unspecified),18,62*,9,-6,0,-11
COC(=O)[C@]12CCCCC=C1N(CCc1ccc(OC)c(OC)c1)C(=O)[C@H](CC(=O)N1CCCCC1)C2,12,52*,.,.,.,.
COc1ccc(NCC(=O)N/N=C2\CCCC(C)C2)cc1 (stereo unspecified),2,-5,.,.,-1,.
O=C(CNC(=O)C1COc2ccccc2O1)N/N=C/c1ccc(O)cc1O (stereo unspecified),41*,-19,13,-4,3,-1
CCOC(=O)C1CSC(CC(=O)Nc2ccc(Cl)cc2)C(=O)N1 (stereo unspecified),7,-20,-2,-11,-5,4
Cc1ccc(S(=O)(=O)N2C[C@H]3C(=O)C[C@@H]4C(=O)N(c5ccccc5)C(=O)[C@@H]4[C@@H]3C[C@H]2c2cccc(Cl)c2)cc1,10,60*,.,.,.,.
COc1cc(C(=S)N2CCOCC2)cc(OC)c1OC(=O)c1cccc(C)c1,-1,-5,66*,-16,-11,21
CCCCNC(=S)N1CCN(c2ccc(C(C)=O)cc2)CC1,3,16,11,18,19*,-4
O=C(Nc1ccccc1N1CCOCC1)c1ccc([N+](=O)[O-])s1,3,8,31*,-19,.,-32
O=C(NNC(=O)c1cnccn1)c1cccc([N+](=O)[O-])c1,2,1,44*,-4,-16,4
CSCCC(NS(=O)(=O)c1ccc2c(c1)OCCO2)C(=O)N(C)Cc1ccccc1F (stereo unspecified),31,55*,9,-18,.,-19
O=C(/C=C/c1ccccc1)NC(=S)Nc1ccc(N2CCOCC2)cc1,6,54*,25,-21,7,-16
O=C(CSc1nnc(-c2ccc(Cl)cc2)n1-c1ccc(Cl)cc1)N/N=C/c1ccccc1C(=O)O,.,.,3,-17,-8,-23
SMILES,TAAR1 ag,TAAR1 antag,OX1R antag-1,CHO parental Ca,GPR7 antag,OX1R antag-2
Cc1ccc(OCCOCCN2CCN(C)CC2)c(C(C)(C)C)c1,5,-15,9,-9,-6,2
CCN(CC(=O)NC)S(=O)(=O)c1ccc(Br)cc1,4,7,34,4,16*,-15
CN(CC(=O)Nc1cccc(F)c1)C(=O)c1csc2c1CCCC2,8,-10,27,-14,.,-14
O=C1C(Cl)=C(Nc2ccc3cn[nH]c3c2)C(=O)c2ccccc21,-4,62*,54*,64*,41*,59*
CC(c1ccco1)N(C(=O)c1ccccc1NS(=O)(=O)c1cc([N+](=O)[O-])ccc1Cl)c1ccccn1 (stereo unspecified),7,32,72*,-16,-5,-15
CCOC(=O)c1sc(NC(=O)c2cccnc2)nc1C,3,-7,15,5,.,-5
CCOC(=O)[C@]12CCCC=C1N(Cc1ccc(Cl)cc1Cl)C(=O)[C@H](CC(=O)NCc1ccc(OC)c(OC)c1)C2,3,-23,.,.,.,.
Nc1nc2c(s1)CCc1c-2cnn1-c1ccccc1,.,.,61*,-16,20,5
CCN(CC)C(=O)CSc1nnc2nnc3cc(OC)ccc3n12,1,-20,76*,-12,-5,-6
O=C1CN=C(Nc2ccccc2Cl)N1Cc1ccc2c(c1)OCO2,5,8,14,0,14,11
Cc1cc(C)cc(NC(=O)CCNS(=O)(=O)c2cc(Br)cnc2N)c1,4,13,65*,-17,-2,-13
COC(=O)c1ccc(Cn2nc(-c3ccc(C)c(C)c3)ccc2=O)cc1,3,-6,-7,-20,22,-27
O=C(COc1ccccc1)Nc1ccc(S(=O)(=O)N2CCCC2)cc1,3,-12,7,-2,17*,-1
COc1cccc(C(=O)Nc2ccc(-n3nncc3C(C)(C)C)cc2)c1,3,-5,20,-11,0,-8
Cc1c(Cl)cccc1NC(=S)N1CCCN(Cc2ccc(F)cc2)C1,14,20,17,33*,-4,2
COC(=O)c1ccc2c(=O)n(CCN3CCOCC3)c(SCC(=O)Nc3ccccc3OC)nc2c1,1,-25,.,.,.,.
CCn1cc(C(C)(C)C)c(C#N)c1NC(C)=O,2,-13,6,-12,3,-21
O=C(COC(=O)c1n[nH]c2ccccc12)NC(=O)NC1CCCCC1,44*,-7,24,-9,-5,-35
O=[N+]([O-])c1ccc2nc(-c3ccc(Cl)cc3)n(OCc3ccccc3)c2c1,39*,18,15,-11,4,-5
CC(C)C1C(=O)N(Cc2cn(CCC3OCCO3)nn2)CCS(=O)(=O)N1Cc1ccc(-c2ccc(F)nc2)cc1 (stereo unspecified),3,12,.,.,.,.
Cc1nc2cc(-c3cccc(F)c3)nn2c(C)c1CCC(=O)NC(C)c1ccc2c(c1)OCCO2 (stereo unspecified),-1,20,49*,-25,-9,9
CCOc1ccc(S(=O)(=O)Nc2nc3ccccc3nc2Cl)cc1,0,0,22,-12,0,-6
COC(=O)Nc1ccc(S(=O)(=O)Nc2ccc(C)cc2)cc1,.,.,.,.,0,.
